Results: ChEMBL document CHEMBL2010764, “Novel alkynylphosphonate analogue of calcitriol with potent antiproliferative effects in cancer cells and lack of calcemic activity” (ACS Med Chem Lett, 2011)
Activity calls are given as the source filed them. The calls are words filed in the database; no cut-off is given here.

Tests used:
HN12 = test: Antiproliferative activity against human HN12 cells assessed as decrease in cell number at 1 nM after 72 hrs by hemocytometeric analysis; format: functional, cell-based
Outline: (§1)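 Cells exposed to the test agent or isopropanol vehicle over 72 h, across 0.1–100 nM; proliferation expressed as percentage of vehicle. Experiments repeated at least three times per cell line; one-way ANOVA with Bonferroni post-test.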

SVEC vGPCR (Mouse) = test: Antiproliferative activity against mouse SVEC vGPCR cells assessed as decrease in cell number after 72 hrs by WST assay
Mus musculus [1] = test: Toxicity in CF1 mouse assessed as mortality at 5 ug/kg, ip qd for 5 days; format: organism-based; details: in vivo, 0.005 mg/kg, 120 h
Outline: (§2)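 Mice in three groups (n = 5/group) received daily intraperitoneal injections of test agent, calcitriol, or isopropanol vehicle at 5 or 20 μg/kg body weight for 5 days. Survival was followed through the examination period, with blood sampled before dosing and at 24, 48, 72 and 96 h for plasma calcium (Arsenazo III absorbance). Liver, duodenum, lungs and kidneys were inspected macroscopically.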

T47D = test: Antiproliferative activity against human T47D cells assessed as decrease in cell number after 72 hrs by WST assay; format: functional, cell-based
Mus musculus [2] = test: Hypercalcemic activity in CF1 mouse assessed as increase in plasma calcium level at 20 ug/kg, ip qd for 5 days measured after 96 hrs; format: functional, organism-based
Outline: (§3)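 Mice (n = 5/group) received daily intraperitoneal injections of agent or isopropanol vehicle at 5 or 20 μg/kg body weight for 5 days. Blood was taken before dosing (0 h) and at 24, 48, 72 and 96 h. Plasma calcium was read by Arsenazo III absorbance. Means ± SE; experiment repeated twice.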

HCT-116 = test: Antiproliferative activity against human HCT116 cells assessed as decrease in cell survival at 0.1 to 100 nM after 72 hrs by WST1 assay; format: functional, cell-based; outline: as §1
Mus musculus [3] = test: Toxicity in CF1 mouse assessed as mortality at 20 ug/kg, ip qd for 5 days; format: organism-based; details: in vivo, 0.02 mg/kg, 120 h; outline: as §2
Mus musculus [4] = test: Toxicity in CF1 mouse assessed as morphological alterations in kidney at 5 to 20 ug/kg, ip qd for 5 days measured after 15 days; format: organism-based; details: in vivo, 360 h
Outline: (§4)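 Mice dosed intraperitoneally once daily for 5 days at 5 or 20 μg/kg in isopropanol vehicle. Liver, duodenum, lungs and kidneys were inspected visually for macroscopic morphological alterations after treatment.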

T98G [5] = test: Antiproliferative activity against human T98G cells assessed as decrease in cell number after 72 hrs by WST assay; format: functional, cell-based; outline: as §1
Mus musculus [6] = test: Toxicity in CF1 mouse assessed as morphological alterations in lung at 5 to 20 ug/kg, ip qd for 5 days measured after 15 days; format: organism-based; details: in vivo, 360 h; outline: as §4
[7] = Antiproliferative activity against mouse LM05e cells assessed as decrease in cell number after 72 hrs by WST assay; format: functional, cell-based
Mus musculus [8] = test: Toxicity in CF1 mouse assessed as morphological alterations in duodenum at 5 to 20 ug/kg, ip qd for 5 days measured after 15 days; format: organism-based; details: in vivo, 360 h; outline: as §4
[9] = Antiproliferative activity against human HN12 cells assessed as decrease in cell number after 72 hrs by WST assay; format: functional, cell-based; details: HN12, 72 h
T98G [10] = test: Antiproliferative activity against human T98G cells harboring scrambled shRNA assessed as decrease in cell number at 10 nM after 72 hrs by WST assay; format: functional, cell-based
Outline: (§5)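 T98G cells transfected with VDR-silencing shRNA plasmid or scrambled shRNA plasmid. 48 h after transfection, treated with 10 nM agent or vehicle, then counted 72 h after treatment. Triplicate wells, three independent experiments; mean ± SE. VDR knockdown was checked on lysates taken 48 h after transfection with 2 or 4 μg plasmid.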

Mus musculus [11] = test: Hypercalcemic activity in CF1 mouse assessed as increase in plasma calcium level at 5 ug/kg, ip qd for 5 days measured after 96 hrs; format: functional, organism-based; outline: as §3
Mus musculus [12] = test: Toxicity in CF1 mouse assessed as morphological alterations in liver at 5 to 20 ug/kg, ip qd for 5 days measured after 15 days; format: organism-based; details: in vivo, 360 h; outline: as §4
LM3 = test: Antiproliferative activity against mouse LM3 cells assessed as decrease in cell survival at 0.1 to 100 nM after 72 hrs by WST1 assay; format: functional, cell-based; outline: as §1
T98G [13] = test: Antiproliferative activity against human T98G cells harboring plasmid silencing VDR assessed as decrease in cell number at 10 nM after 72 hrs by WST assay; format: functional, cell-based; outline: as §5
[14] = Cmax in mouse at 5 ug/kg; format: ADME, organism-based; design: dose 5 ug/kg; details: in vivo, 0.005 mg/kg
Mus musculus [15] = test: Hypercalcemic activity in CF1 mouse assessed as increase in plasma calcium level at 5 to 20 ug/kg, ip qd for 5 days measured after 96 hrs; format: functional, organism-based; outline: as §3
Mus musculus [16] = test: Toxicity in CF1 mouse assessed as mortality at 5 to 20 ug/kg, ip qd for 5 days; format: organism-based; details: in vivo, 120 h; outline: as §2
[17] = AUC in mouse at 5 ug/kg; format: ADME, organism-based; details: plasma, 0.005 mg/kg

With `C=C1/C(=C\C=C2/CCC[C@]3(C)[C@@H]([C@H](C)CC#CP(=O)(OCC)OCC)CC[C@@H]23)C[C@@H](O)C[C@@H]1O` the Activity (HN12) was “Active”, the IC50 (SVEC vGPCR (Mouse)) was 113 nM and the Activity (Mus musculus [1]) was “Non-toxic”. For the same compound, the IC50 (T47D) was 4.78 nM, the Activity (Mus musculus [2]) was “inactive” and the Activity (HCT-116) was “inactive”. The Activity (Mus musculus [3]) was “Non-toxic”, the Activity (Mus musculus [4]) was “Non-toxic” and the IC50 (T98G [5]) was 36.1 nM. The Activity (Mus musculus [6]) was “Non-toxic”, the IC50 [7] was 1.68 nM and the Activity (Mus musculus [8]) was “Non-toxic”. For the same compound, the IC50 [9] was 22.3 nM, the Activity (T98G [10]) was “Active” and the Activity (Mus musculus [11]) was “inactive”. The Activity (Mus musculus [12]) was “Non-toxic”, the Activity (LM3) was “inactive” and the Activity (T98G [13]) was “Active”.
With `C=C1/C(=C\C=C2/CCC[C@]3(C)[C@@H]([C@H](C)CCCC(C)(C)O)CC[C@@H]23)C[C@@H](O)C[C@@H]1O` [CALCITRIOL] the Cmax [14] was greater than 10 ng/mL, the Activity (Mus musculus [15]) was “Active” and the Activity (Mus musculus [16]) was “Toxic”. The AUC [17] was greater than 40 ng·h/mL.
